In ChEMBL document CHEMBL1240527, “3'-Deoxy phosphoramidate dinucleosides as improved inhibitors of hepatitis C virus subgenomic replicon and NS5B polymerase activity” (J Med Chem, 2010):

Experiments:
Hepatitis C virus = experiment: Antiviral activity against HCV1b infected in human HuH6 cells assessed as inhibition of viral RNA replication after 3 days by RT-PCR analysis; assay type: functional, organism-based, Hepacivirus hominis; settings: genotype 1b, HuH-6, 72 h
Summary of the method: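 Huh-6 cells stably carrying a genotype 1b (Con1-derived) subgenomic HCV replicon, seeded 1.5 × 10^4 cells/well and incubated 24 h at 37 C, 5% CO2. Then exposed to serial dilutions from 0.025 to 65 μM (10 concentrations) in complete DMEM for 3 days. Lysates assayed for replicon RNA by real-time RT-qPCR against a neomycin-plasmid standard curve. EC50 is 50% RNA reduction versus untreated control, averaged over three independent experiments.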

[1] = Cytotoxicity against human HuH6 cells after 3 days by MTS/PMS method; assay type: cell-based
Summary of the method: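 Run in parallel with the replicon assay: Huh-6 genotype 1b replicon cells seeded 1.5 × 10^4/well, treated 24 h later with 0.025–65 μM compound in complete DMEM for 3 days at 37 C, 5% CO2. Cell number read by MTS/PMS. CC50 is the concentration giving 50% reduction in proliferation of exponentially growing cells versus untreated control.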

[2] = Inhibition of HCV recombinant His6x-tagged NS5B Cdelta55 polymerase-mediated RNA synthesis expressed in Escherichia coli BL21(DE3) assessed as reduction of pppGpC accumulation after 15 mins; set-up: species or system Hepacivirus hominis
Summary of the method: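 Inhibitor range 0–1000 μM. Reaction started with 2 mM MnCl2, 1 mM MgCl2, 50 μM γ-32P-GTP and 100 μM CTP, then 15 min at 30 C. EDTA/formamide quench. pppGpC resolved on sequencing gel and quantified by phosphorimaging. IC50 fitted; at least three experiments.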

SMILES | EC50 (Hepatitis C virus) | CC50 at 72 h [1] | IC50 [2]
CO[C@@H]1[C@H](OP(=O)(NCCCCCC(=O)O)OC[C@@H]2C[C@@H](O)[C@H](n3ccc(N)nc3=O)O2)[C@@H](COP(=O)(O)O)O[C@H]1n1cnc2c(=O)[nH]c(N)nc21 (some centres undefined) | 1.7 µM | > 65 µM | 34 µM
CO[C@@H]1[C@H](OP(=O)(NCCCOP(=O)(O)O)OC[C@@H]2C[C@@H](O)[C@H](n3ccc(N)nc3=O)O2)[C@@H](CO)O[C@H]1n1cnc2c(=O)[nH]c(N)nc21 (some centres undefined) | – | – | 21 µM
CO[C@@H]1[C@H](OP(=O)(NCCCC(C(=O)O)C(=O)O)OC[C@@H]2C[C@@H](O)[C@H](n3ccc(N)nc3=O)O2)[C@@H](CO)O[C@H]1n1cnc2c(=O)[nH]c(N)nc21 (some centres undefined) | – | – | 19 µM
CO[C@@H]1[C@H](OP(=O)(NCCCCCC(=O)O)OC[C@@H]2C[C@@H](O)[C@H](n3ccc(N)nc3=O)O2)[C@@H](CO)O[C@H]1n1cnc2c(=O)[nH]c(N)nc21 (some centres undefined) | – | – | 67 µM
CO[C@@H]1[C@H](OP(=O)(NCCCOP(=O)(O)O)OC[C@@H]2C[C@@H](O)[C@H](n3ccc(N)nc3=O)O2)[C@@H](COP(=O)(O)O)O[C@H]1n1cnc2c(=O)[nH]c(N)nc21 (some centres undefined) | 3.9 µM | > 65 µM | 10 µM
CO[C@@H]1[C@H](OP(=O)(NCCCC(C(=O)O)C(=O)O)OC[C@@H]2C[C@@H](O)[C@H](n3ccc(N)nc3=O)O2)[C@@H](COP(=O)(O)O)O[C@H]1n1cnc2c(=O)[nH]c(N)nc21 (some centres undefined) | 2.6 µM | > 65 µM | 8 µM
COCCOCCNP(=O)(OC[C@@H]1C[C@@H](O)[C@H](n2ccc(N)nc2=O)O1)O[C@H]1[C@@H](OC)[C@H](n2cnc3c(=O)[nH]c(N)nc32)O[C@@H]1COP(=O)(O)O (some centres undefined) | 3.6 µM | > 65 µM | 18 µM
CO[C@@H]1[C@H](O[P@@](=O)(NCCCOP(=O)(O)O)OC[C@@H]2C[C@@H](O)[C@H](n3ccc(N)nc3=O)O2)[C@@H](COP(=O)(O)O)O[C@H]1n1cnc2c(=O)[nH]c(N)nc21 | – | – | 20.3 µM
CO[C@@H]1[C@H](O[P@](=O)(NCCCOP(=O)(O)O)OC[C@@H]2C[C@@H](O)[C@H](n3ccc(N)nc3=O)O2)[C@@H](COP(=O)(O)O)O[C@H]1n1cnc2c(=O)[nH]c(N)nc21 | – | – | 18.5 µM
CO[C@@H]1[C@H](O[P@@](=O)(NCCCC(C(=O)O)C(=O)O)OC[C@@H]2C[C@@H](O)[C@H](n3ccc(N)nc3=O)O2)[C@@H](COP(=O)(O)O)O[C@H]1n1cnc2c(=O)[nH]c(N)nc21 | – | – | 121 µM
CO[C@@H]1[C@H](O[P@](=O)(NCCCC(C(=O)O)C(=O)O)OC[C@@H]2C[C@@H](O)[C@H](n3ccc(N)nc3=O)O2)[C@@H](COP(=O)(O)O)O[C@H]1n1cnc2c(=O)[nH]c(N)nc21 | – | – | 57 µM
COCCOCCN[P@@](=O)(OC[C@@H]1C[C@@H](O)[C@H](n2ccc(N)nc2=O)O1)O[C@H]1[C@@H](OC)[C@H](n2cnc3c(=O)[nH]c(N)nc32)O[C@@H]1COP(=O)(O)O | – | – | 64 µM
COCCOCCN[P@](=O)(OC[C@@H]1C[C@@H](O)[C@H](n2ccc(N)nc2=O)O1)O[C@H]1[C@@H](OC)[C@H](n2cnc3c(=O)[nH]c(N)nc32)O[C@@H]1COP(=O)(O)O | – | – | 42 µM
COCCNP(=O)(OC[C@@H]1C[C@@H](O)[C@H](n2ccc(N)nc2=O)O1)O[C@H]1[C@@H](OC)[C@H](n2cnc3c(=O)[nH]c(N)nc32)O[C@@H]1COP(=O)(O)O (some centres undefined) | 19.4 µM | > 65 µM | 29 µM
COCCN[P@@](=O)(OC[C@@H]1C[C@@H](O)[C@H](n2ccc(N)nc2=O)O1)O[C@H]1[C@@H](OC)[C@H](n2cnc3c(=O)[nH]c(N)nc32)O[C@@H]1COP(=O)(O)O | 1.6 µM | > 65 µM | 72 µM
COCCN[P@](=O)(OC[C@@H]1C[C@@H](O)[C@H](n2ccc(N)nc2=O)O1)O[C@H]1[C@@H](OC)[C@H](n2cnc3c(=O)[nH]c(N)nc32)O[C@@H]1COP(=O)(O)O | 2.5 µM | > 65 µM | 7 µM
COCCN[P@@](=O)(OC[C@H]1O[C@@H](n2ccc(N)nc2=O)[C@H](O)[C@@H]1O)O[C@H]1[C@@H](OC)[C@H](n2cnc3c(=O)[nH]c(N)nc32)O[C@@H]1COP(=O)(O)O | 38 µM | > 65 µM | 28 µM
COCCN[P@](=O)(OC[C@H]1O[C@@H](n2ccc(N)nc2=O)[C@H](O)[C@@H]1O)O[C@H]1[C@@H](OC)[C@H](n2cnc3c(=O)[nH]c(N)nc32)O[C@@H]1COP(=O)(O)O | 4.5 µM | > 65 µM | 37 µM
CO[C@@H]1[C@H](O[P@@](=O)(NCCCCCC(=O)O)OC[C@@H]2C[C@@H](O)[C@H](n3ccc(N)nc3=O)O2)[C@@H](COP(=O)(O)O)O[C@H]1n1cnc2c(=O)[nH]c(N)nc21 | – | – | 9 µM
CO[C@@H]1[C@H](O[P@](=O)(NCCCCCC(=O)O)OC[C@@H]2C[C@@H](O)[C@H](n3ccc(N)nc3=O)O2)[C@@H](COP(=O)(O)O)O[C@H]1n1cnc2c(=O)[nH]c(N)nc21 | – | – | 13 µM
CO[C@@H]1[C@H](O[P@@](=O)(NCCCCCC(=O)O)OC[C@H]2O[C@@H](n3ccc(N)nc3=O)[C@H](O)[C@@H]2O)[C@@H](COP(=O)(O)O)O[C@H]1n1cnc2c(=O)[nH]c(N)nc21 | – | – | 26 µM
CO[C@@H]1[C@H](O[P@](=O)(NCCCCCC(=O)O)OC[C@H]2O[C@@H](n3ccc(N)nc3=O)[C@H](O)[C@@H]2O)[C@@H](COP(=O)(O)O)O[C@H]1n1cnc2c(=O)[nH]c(N)nc21 | – | – | 16 µM
CO[C@@H]1[C@H](OP(=O)(NCCCCCC(=O)O)OC[C@H]2O[C@@H](n3ccc(N)nc3=O)[C@H](O)[C@@H]2O)[C@@H](COP(=O)(O)O)O[C@H]1n1cnc2c(=O)[nH]c(N)nc21 (some centres undefined) | – | – | 83 µM
COCCNP(=O)(OC[C@H]1O[C@@H](n2ccc(N)nc2=O)[C@H](O)[C@@H]1O)O[C@H]1[C@@H](OC)[C@H](n2cnc3c(=O)[nH]c(N)nc32)O[C@@H]1COP(=O)(O)O (some centres undefined) | > 50 µM | > 65 µM | 140 µM
